Values after ≈ are worked out from the molar mass of the structure shown.
Legend:
[1] = target: T1, Inhibitor of nuclear factor kappa-B kinase subunit beta (Homo sapiens, UniProt O14920); experiment: Inhibition of recombinant human C-terminal GST-tagged IKKbeta (1 to 737 residues) expressed in baculovirus expression system using GST-IkBalpha substrate measured after 30 mins by TR-FRET assay
T1 sequence (O14920 whole entry): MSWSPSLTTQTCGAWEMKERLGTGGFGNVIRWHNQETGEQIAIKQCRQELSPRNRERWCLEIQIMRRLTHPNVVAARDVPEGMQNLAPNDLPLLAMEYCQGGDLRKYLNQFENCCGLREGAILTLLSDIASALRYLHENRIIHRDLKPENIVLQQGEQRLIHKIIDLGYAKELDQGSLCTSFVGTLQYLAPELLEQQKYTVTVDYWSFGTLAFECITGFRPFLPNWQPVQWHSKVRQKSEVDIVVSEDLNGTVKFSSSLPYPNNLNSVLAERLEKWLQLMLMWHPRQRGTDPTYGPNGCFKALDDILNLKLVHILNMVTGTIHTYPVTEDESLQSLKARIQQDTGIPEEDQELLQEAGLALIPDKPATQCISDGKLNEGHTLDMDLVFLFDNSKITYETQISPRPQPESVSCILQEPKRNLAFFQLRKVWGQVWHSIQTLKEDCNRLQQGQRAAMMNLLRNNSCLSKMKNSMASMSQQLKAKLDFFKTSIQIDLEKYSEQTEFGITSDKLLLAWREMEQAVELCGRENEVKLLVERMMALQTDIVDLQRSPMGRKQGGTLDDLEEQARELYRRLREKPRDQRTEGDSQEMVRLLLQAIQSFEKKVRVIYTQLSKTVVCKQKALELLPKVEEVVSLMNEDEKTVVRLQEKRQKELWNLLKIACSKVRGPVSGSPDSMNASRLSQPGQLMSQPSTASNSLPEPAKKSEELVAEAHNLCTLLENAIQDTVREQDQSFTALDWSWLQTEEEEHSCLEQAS
Summary of the method: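 IKK pIC50 values are the mean of more than 2 determinations unless noted otherwise. Compounds were tested as racemic mixtures.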

[2] = Kinetic aqueous solubility of the compound by UV-HPLC analysis; type: physicochemical; settings: buffer; read-out: Kinetic_solubility
[3] = Permeability of the compound by PAMPA; type: ADME; settings: read-out: permeability
[4] = target: T1, Inhibitor of nuclear factor kappa-B kinase subunit beta; experiment: Inhibition of IKKbeta in human CD14-positive monocytes assessed as reduction in LPS-stimulated TNFalpha secretion preincubated for 30 mins followed by LPS stimulation and measured after 24 hrs by Alpha screen assay; type: cell-based
[5] = AUC in Sprague-Dawley rat at 2.1 mg/kg, po; type: ADME, organism-based; settings: in vivo
Summary of the method: (§1)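 Male Sprague Dawley rats, n=2 (n=3 for one compound). The i.v. leg used 5% DMSO with 20% Cavitron and the oral leg 5% DMSO with 6% Cavitron. Oral doses were 2 mg/kg, or 2.1 mg/kg where stated. The i.v. dose was 1 mg/kg. Clearance is plasma clearance.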

[6] = Plasma clearance in Sprague-Dawley rat at 2.1 mg/kg, po or 1 mg/kg, iv; type: ADME, organism-based; summary of the method: as §1
[7] = Volume of distribution at steady state in Sprague-Dawley rat at 2.1 mg/kg, po or 1 mg/kg, iv; type: ADME, organism-based; settings: in vivo, read-out: Vdss; summary of the method: as §1
[8] = Half life in Sprague-Dawley rat at 2.1 mg/kg, po or 1 mg/kg, iv; type: ADME, organism-based; settings: in vivo; summary of the method: as §1
[9] = Oral bioavailability in Sprague-Dawley rat at 2.1 mg/kg; type: ADME, organism-based; settings: in vivo; summary of the method: as §1
[10] = AUC in Sprague-Dawley rat at 2 mg/kg, po; type: ADME, organism-based; settings: in vivo; summary of the method: as §1
[11] = Plasma clearance in Sprague-Dawley rat at 2 mg/kg, po or 1 mg/kg, iv; type: ADME, organism-based; summary of the method: as §1
[12] = Volume of distribution at steady state in Sprague-Dawley rat at 2 mg/kg, po or 1 mg/kg, iv; type: ADME, organism-based; settings: in vivo, read-out: Vdss; summary of the method: as §1
[13] = Half life in Sprague-Dawley rat at 2 mg/kg, po or 1 mg/kg, iv; type: ADME, organism-based; settings: in vivo; summary of the method: as §1
[14] = Oral bioavailability in Sprague-Dawley rat at 2 mg/kg; type: ADME, organism-based; settings: in vivo; summary of the method: as §1
[15] = Kinetic aqueous solubility of the compound by chemiluminescent nitrogen detection assay; type: physicochemical; settings: buffer; read-out: Kinetic_solubility
[16] = AUC in Beagle dog at 2.03 mg/kg, po; type: ADME, organism-based, Canis lupus familiaris; settings: in vivo
Summary of the method: (§2)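 Male Beagle dogs, n=3. Vehicles were 5% DMSO with 20% Cavitron for i.v. dosing at 1.11 mg/kg and 5% DMSO with 6% Cavitron for oral dosing at 2.03 mg/kg. Derived values were plasma clearance, steady-state volume of distribution, half-life and oral bioavailability.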

[17] = Plasma clearance in Beagle dog at 2.03 mg/kg, po or 1.11 mg/kg, iv; type: ADME, organism-based, Canis lupus familiaris; summary of the method: as §2
[18] = Volume of distribution at steady state in Beagle dog at 2.03 mg/kg, po or 1.11 mg/kg, iv; type: ADME, organism-based, Canis lupus familiaris; settings: in vivo, read-out: Vdss; summary of the method: as §2
[19] = Half life in Beagle dog at 2.03 mg/kg, po or 1.11 mg/kg, iv; type: ADME, organism-based, Canis lupus familiaris; settings: in vivo; summary of the method: as §2
[20] = Oral bioavailability in Beagle dog at 2.03 mg/kg; type: ADME, organism-based, Canis lupus familiaris; settings: in vivo; summary of the method: as §2
Rattus norvegicus = experiment: Anti-inflammatory activity in LPS-induced Lewis rat inflammation model assessed as inhibition of LPS-induced TNFalpha secretion in blood administered orally 30 mins prior to LPS challenge and measured after 2 hrs by ELISA; type: functional; settings: po
Canis familiaris = experiment: Anti-inflammatory activity in inhaled LPS-induced Beagle dog lung neutrophilia model assessed as inhibition of LPS-induced increase in neutrophils in bronchoalveolar lavage administered orally 30 mins prior to LPS instillation and measured after […] by diff quick staining based hemocytometric method; type: functional; settings: Canis lupus familiaris, po

NC(=O)c1cc(-c2ccccc2)cc2c([C@H]3C[C@H]4CC[C@@H](C3)S4(=O)=O)c[nH]c12 gave an IC50 [1] of 39.8 nM.

Molecule CN(C)CCS(=O)(=O)N1CCC(c2c[nH]c3c(C(N)=O)cc(-c4ccccc4)cc23)CC1 has an IC50 [1] of 10 nM, a solubility kinetic [2] of 8 µM (≈ 3.64 µg/mL) and a Papp [3] of 27 ×10⁻⁶ cm/s. It also gave an IC50 [4] of 500 nM, an AUC [5] of 2080 ng·h/mL and a clearance [6] of 7.43 mL/min/kg. The Vd [7] was 0.84 L/kg, the half-life [8] was 105 min and the bioavailability [9] was 46%.

CCN(CC)CCCS(=O)(=O)N1CCC(c2c[nH]c3c(C(N)=O)cc(-c4ccccc4)cc23)CC1 gave an IC50 [1] of 15.8 nM, a solubility kinetic [2] of 173 µM (≈ 85.9 µg/mL) and a Papp [3] of 20 ×10⁻⁶ cm/s. For the same molecule, the IC50 [4] was 190 nM.

Molecule NC(=O)c1cc(-c2ccccc2)cc2c(C3CCCC(=O)C3)c[nH]c12 (stereo not given) has an IC50 [1] of 79.4 nM.

Work on CS(=O)(=O)CCc1c[nH]c2c(C(N)=O)cc(-c3ccccc3)cc12 yielded an IC50 [1] of 63.1 nM.

Molecule CC1(C)CC(c2c[nH]c3c(C(N)=O)cc(-c4ccccc4)cc23)NC1=O (stereo not given) has an IC50 [1] of 20 nM.

For CC1(C)CC(=O)NC1c1c[nH]c2c(C(N)=O)cc(-c3ccccc3)cc12 (stereo not given), the IC50 [1] was 200 nM.

In the case of CN1C(=O)CCC1c1c[nH]c2c(C(N)=O)cc(-c3ccccc3)cc12 (stereo not given), the IC50 [1] is reported as 501 nM.

For NC(=O)c1cc(-c2ccc(F)cc2)cc2c(C3CCS(=O)(=O)CC3)c[nH]c12, the IC50 [1] was 12.6 nM, the Papp [3] was 28 ×10⁻⁶ cm/s and the IC50 [4] was 50 to 810 nM. The AUC [10] was 1270 ng·h/mL, the clearance [11] was 23.5 mL/min/kg and the Vd [12] was 3.7 L/kg. It also gave a half-life [13] of 132 min and a bioavailability [14] of 47.4%.

Molecule CC1(C)C[C@H](c2c[nH]c3c(C(N)=O)cc(-c4ccc(F)cc4)cc23)CCS1(=O)=O has an IC50 [1] of 7.94 nM, a Papp [3] of 28.3 ×10⁻⁶ cm/s and an IC50 [4] of 130 nM. For the same molecule, the AUC [10] was 1960 ng·h/mL, the clearance [11] was 13.2 mL/min/kg and the Vd [12] was 4.7 L/kg. The half-life [13] was 270 min, the bioavailability [14] was 94.1% and the solubility kinetic [15] was 32 µM (≈ 13.3 µg/mL). For the same molecule, the AUC [16] was 8200 ng·h/mL, the clearance [17] was 1.86 mL/min/kg and the Vd [18] was 2.87 L/kg. For the same molecule, the half-life [19] was 1250 min, the bioavailability [20] was 65.3% and the ED50 (Rattus norvegicus) was 21.7 µmol/kg. For the same molecule, the ED50 (Canis familiaris) was 1.8 µmol/kg.

Work on NC(=O)c1cc(-c2ccccc2)cc2c(C3CCS(=O)(=O)C3)c[nH]c12 (stereo not given) yielded an IC50 [1] of 100 nM.

Work on CC1(C)CC(c2c[nH]c3c(C(N)=O)cc(-c4ccccc4)cc23)CCS1(=O)=O (stereo not given) yielded an IC50 [1] of 7.94 nM, a Papp [3] of 33 ×10⁻⁶ cm/s and an IC50 [4] of 110 nM. It also gave an AUC [10] of 1430 ng·h/mL, a clearance [11] of 51.1 mL/min/kg and a Vd [12] of 7.2 L/kg. The half-life [13] was 140 min, the bioavailability [14] was 115% and the solubility kinetic [15] was 39 µM (≈ 15.5 µg/mL).

With NC(=O)c1cc(-c2ccccc2)cc2c(C3CCCS(=O)(=O)C3)c[nH]c12 (stereo not given) the IC50 [1] was 158 nM.

NC(=O)c1cc(-c2ccccc2)cc2c(C3CCS(=O)(=O)CC3)c[nH]c12 showed an IC50 [1] of 10 nM, a solubility kinetic [2] of 130 µM (≈ 47.9 µg/mL) and a Papp [3] of 27.7 ×10⁻⁶ cm/s. The IC50 [4] was 80 nM, the AUC [10] was 904 ng·h/mL and the clearance [11] was 35 mL/min/kg. It also gave a Vd [12] of 2.8 L/kg, a half-life [13] of 94.8 min and a bioavailability [14] of 97%. For the same molecule, the AUC [16] was 753 ng·h/mL, the clearance [17] was 23.6 mL/min/kg and the Vd [18] was 1.54 L/kg. The half-life [19] was 56.9 min, the bioavailability [20] was 52.6% and the ED50 (Rattus norvegicus) was 7.6 µmol/kg. For the same molecule, the ED50 (Canis familiaris) was 2.9 µmol/kg.
